Laboratory results published in ChEMBL document CHEMBL1153240, “Microwave assisted synthesis and in vitro cytotoxicities of substituted (Z)-2-amino-5-(1-benzyl-1H-indol-3-yl)methylene-1-methyl-1H-imidazol-4(5H)-ones against human tumor cell lines” (2010).

Legend:
Format in all cases: functional
[1] = Cytotoxicity against human […] cells
How it was run: (§1)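 NCI 60-cell-line panel, five-dose response study. Effect is plotted against log10 drug concentration for each cell line. GI50 is the molar concentration giving a 50% reduction in net protein increase relative to control cells. LC50 is the concentration lethal to 50% of cells.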

SK-MEL-2 = experiment: Cytotoxicity against human SK-MEL-2 cells; how it was run: as §1
MCF7 = experiment: Cytotoxicity against human MCF7 cells; how it was run: as §1
HT-29 = experiment: Cytotoxicity against human HT-29 cells
How it was run: (§2)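 NCI 60-cell-line panel, five-concentration dose-response. Cytotoxic effect was plotted against log10 drug concentration for each line. GI50 is the molar concentration giving a 50% reduction in net protein increase relative to control cells. LC50 is the concentration lethal to 50% of cells. Both were read from the curves.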

M14 = experiment: Cytotoxicity against human M14 cells; how it was run: as §1
A549 = experiment: Cytotoxicity against human A549 cells; how it was run: as §1
T47D = experiment: Cytotoxicity against human T47D cells
How it was run: (§3)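 NCI 60 human tumor cell line panel, five-dose dose-response study. Cytotoxic effect was plotted against log10 drug concentration for each cell line. GI50 is the molar concentration giving 50% reduction in net protein increase versus control cells. LC50 is the concentration lethal to 50% of cells.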

OVCAR-4 = experiment: Cytotoxicity against human OVCAR4 cells; how it was run: as §1
NCI-H226 = experiment: Cytotoxicity against human NCI-H226 cells; how it was run: as §1
SNB-75 = experiment: Cytotoxicity against human SNB75 cells; how it was run: as §1
UACC-257 = experiment: Cytotoxicity against human UACC257 cells; how it was run: as §3
SNB-19 = experiment: Cytotoxicity against human SNB19 cells; how it was run: as §1
SK-MEL-5 = experiment: Cytotoxicity against human SK-MEL-5 cells; how it was run: as §1
OVCAR-8 = experiment: Cytotoxicity against human OVCAR8 cells; how it was run: as §1
SN12C = experiment: Cytotoxicity against human SN12C cells; how it was run: as §1
LOX IMVI = experiment: Cytotoxicity against human LOXIMVI cells; how it was run: as §1
HCT-116 = experiment: Cytotoxicity against human HCT116 cells; how it was run: as §1
HOP-62 = experiment: Cytotoxicity against human HOP62 cells; how it was run: as §1
TK-10 = experiment: Cytotoxicity against human TK10 cells; how it was run: as §3
HOP-92 = experiment: Cytotoxicity against human HOP92 cells; how it was run: as §1
BT-549 = experiment: Cytotoxicity against human BT549 cells; how it was run: as §1
UO-31 = experiment: Cytotoxicity against human UO31 cells; how it was run: as §3
MDA-MB-231 = experiment: Cytotoxicity against human MDA-MB-231 cells; how it was run: as §1
EKVX = experiment: Cytotoxicity against human EKVX cells; how it was run: as §1
786-0 = experiment: Cytotoxicity against human 786-0 cells; how it was run: as §1
SF-268 = experiment: Cytotoxicity against human SF268 cells; how it was run: as §1
HCT-15 = experiment: Cytotoxicity against human HCT15 cells; how it was run: as §1
CCRF-CEM = experiment: Cytotoxicity against human CCRF-CEM cells; how it was run: as §1
IGROV-1 = experiment: Cytotoxicity against human IGROV1 cells; how it was run: as §1
NCI-H322M = experiment: Cytotoxicity against human NCI-H322M cells; how it was run: as §1
SR = experiment: Cytotoxicity against human SR cells; how it was run: as §1
MDA-MB-468 = experiment: Cytotoxicity against human MDA-MB-468 cells; how it was run: as §1
MDA-MB-435 = experiment: Cytotoxicity against human MDA-MB-435 cells; how it was run: as §2
HL-60 = experiment: Cytotoxicity against human HL60 cells; how it was run: as §1
SW-620 = experiment: Cytotoxicity against human SW620 cells; how it was run: as §3
NCI-H23 = experiment: Cytotoxicity against human NCI-H23 cells; how it was run: as §1
CAKI-1 = experiment: Cytotoxicity against human Caki1 cells; how it was run: as §1
U-251 = experiment: Cytotoxicity against human U251 cells; how it was run: as §3
SF-539 = experiment: Cytotoxicity against human SF539 cells; how it was run: as §1
[2] = Cytotoxicity against human Hs 578T cells; how it was run: as §1
OVCAR-3 = experiment: Cytotoxicity against human OVCAR-3 cells; how it was run: as §1
NCI-H460 = experiment: Cytotoxicity against human NCI-H460 cells; how it was run: as §1
SF-295 = experiment: Cytotoxicity against human SF295 cells; how it was run: as §1
RXF 393 = experiment: Cytotoxicity against human RXF393 cells; how it was run: as §1
ACHN = experiment: Cytotoxicity against human ACHN cells; how it was run: as §1
OVCAR-5 = experiment: Cytotoxicity against human OVCAR5 cells; how it was run: as §1
KM12 = experiment: Cytotoxicity against human KM12 cells; how it was run: as §1
SK-MEL-28 = experiment: Cytotoxicity against human SK-MEL-28 cells; how it was run: as §1
DU-145 = experiment: Cytotoxicity against human DU145 cells; how it was run: as §1
K562 = experiment: Cytotoxicity against human K562 cells; how it was run: as §1
MOLT-4 = experiment: Cytotoxicity against human MOLT4 cells; how it was run: as §1
SK-OV-3 = experiment: Cytotoxicity against human SKOV3 cells; how it was run: as §1
PC-3 = experiment: Cytotoxicity against human PC3 cells; how it was run: as §1
A498 = experiment: Cytotoxicity against human A498 cells; how it was run: as §1
Malme-3M = experiment: Cytotoxicity against human MALME-3M cells; how it was run: as §1
HCC 2998 = experiment: Cytotoxicity against human HCC2998 cells; how it was run: as §1
COLO 205 = experiment: Cytotoxicity against human COLO205 cells; how it was run: as §2
NCI-H522 = experiment: Cytotoxicity against human NCI-H522 cells; how it was run: as §1
NCI/ADR-RES = experiment: Cytotoxicity against human NCI/ADR-RES cells; how it was run: as §1
[3] = read-out: LC50 (the source's name)

CN1C(N)=NC(=O)/C1=C/c1cn(Cc2ccccc2Br)c2ccccc12
GI50 [1]: 1.19 µM
LC50 (concentration lethal to 50% of cells) [1]: 65.9 µM
GI50 (SK-MEL-2): 5.73 µM
CC50 (SK-MEL-2; [3]): > 100 µM
GI50 (MCF7): 2.25 µM
CC50 (MCF7; [3]): 48.1 µM
GI50 (HT-29): 2.18 µM
CC50 (HT-29; [3]): 6.94 µM
GI50 (M14): 4.46 µM
LC50 (M14): 47.8 µM
GI50 (A549): 28.7 µM
CC50 (A549; [3]): > 100 µM
GI50 (T47D): 1.68 µM
CC50 (T47D; [3]): 13.1 µM
GI50 (OVCAR-4): 2.41 µM
CC50 (OVCAR-4; [3]): 25.2 µM
GI50 (NCI-H226): 1.37 µM
LC50 (NCI-H226): 69.9 µM
GI50 (SNB-75): 1.58 µM
LC50 (concentration lethal to 50% of cells) (SNB-75): 18.6 µM
GI50 (UACC-257): 12.9 µM
LC50 (UACC-257): 66.9 µM
GI50 (SNB-19): 4.5 µM
CC50 (SNB-19; [3]): 43.8 µM
GI50 (SK-MEL-5): 3.38 µM
LC50 (SK-MEL-5): 42.3 µM
GI50 (OVCAR-8): 10.1 µM
CC50 (OVCAR-8; [3]): > 100 µM
GI50 (SN12C): 6.07 µM
CC50 (SN12C; [3]): 76.3 µM
GI50 (LOX IMVI): 1.97 µM
LC50 (LOX IMVI): 9.37 µM
GI50 (HCT-116): 2.42 µM
CC50 (HCT-116; [3]): 30.9 µM
GI50 (HOP-62): 8.78 µM
CC50 (HOP-62; [3]): 51.2 µM
GI50 (TK-10): 6.84 µM
CC50 (TK-10; [3]): > 100 µM
GI50 (HOP-92): 2.98 µM
CC50 (HOP-92; [3]): 44.5 µM
GI50 (BT-549): 2.05 µM
CC50 (BT-549; [3]): > 100 µM
GI50 (UO-31): 7.95 µM
CC50 (UO-31; [3]): > 100 µM
GI50 (MDA-MB-231): 4.07 µM
LC50 (MDA-MB-231): 46.7 µM
GI50 (EKVX): 58.1 µM
CC50 (EKVX; [3]): > 100 µM
GI50 (786-0): 6.15 µM
LC50 (786-0): 46.2 µM
GI50 (SF-268): 5.38 µM
CC50 (SF-268; [3]): 59.8 µM
GI50 (HCT-15): 19.8 µM
CC50 (HCT-15; [3]): > 100 µM
GI50 (CCRF-CEM): 2.54 µM
CC50 (CCRF-CEM; [3]): 36.2 µM
GI50 (IGROV-1): 20 µM
CC50 (IGROV-1; [3]): > 100 µM
GI50 (NCI-H322M): 11 µM
CC50 (NCI-H322M; [3]): > 100 µM
GI50 (SR): 1.96 µM
CC50 (SR; [3]): 72.7 µM
GI50 (MDA-MB-468): 1.69 µM
LC50 (MDA-MB-468): 6.9 µM
GI50 (MDA-MB-435): 4.97 µM
CC50 (MDA-MB-435; [3]): 68.6 µM
GI50 (HL-60): 1.85 µM
LC50 (HL-60): 21 µM
GI50 (SW-620): 3.68 µM
CC50 (SW-620; [3]): 43.3 µM
GI50 (NCI-H23): 8.07 µM
LC50 (concentration lethal to 50% of cells) (NCI-H23): 54.8 µM
GI50 (CAKI-1): 68.1 µM
CC50 (CAKI-1; [3]): > 100 µM
GI50 (U-251): 3.01 µM
CC50 (U-251; [3]): 66.2 µM
GI50 (SF-539): 1.73 µM
CC50 (SF-539; [3]): 6.94 µM
GI50 [2]: 3.97 µM
LC50 [2]: > 100 µM
GI50 (OVCAR-3): 1.95 µM
CC50 (OVCAR-3; [3]): 7.35 µM
GI50 (NCI-H460): 3.95 µM
CC50 (NCI-H460; [3]): 56.8 µM
GI50 (SF-295): 4.96 µM
CC50 (SF-295; [3]): > 100 µM
GI50 (RXF 393): 2.77 µM
CC50 (RXF 393; [3]): 53.7 µM
GI50 (ACHN): 11.8 µM
CC50 (ACHN; [3]): 59 µM
GI50 (OVCAR-5): 2.12 µM
CC50 (OVCAR-5; [3]): 29 µM
GI50 (KM12): 5.71 µM
CC50 (KM12; [3]): 50.8 µM
GI50 (SK-MEL-28): 4.14 µM
CC50 (SK-MEL-28; [3]): 38.4 µM
GI50 (DU-145): 82.1 µM
CC50 (DU-145; [3]): 68.8 µM
GI50 (K562): 2.45 µM
CC50 (K562; [3]): 77.4 µM
GI50 (MOLT-4): 4.57 µM
CC50 (MOLT-4; [3]): > 100 µM
GI50 (SK-OV-3): 11.9 µM
CC50 (SK-OV-3; [3]): 49.9 µM
GI50 (PC-3): 10.4 µM
CC50 (PC-3; [3]): 48.1 µM
GI50 (A498): 13.9 µM
CC50 (A498; [3]): 53.1 µM
GI50 (Malme-3M): 3.3 µM
CC50 (Malme-3M; [3]): 73.8 µM
GI50 (HCC 2998): 6.95 µM
CC50 (HCC 2998; [3]): 47.2 µM
GI50 (COLO 205): 2.21 µM
CC50 (COLO 205; [3]): 12.3 µM
GI50 (NCI-H522): 5.38 µM
LC50 (NCI-H522): > 100 µM
GI50 (NCI/ADR-RES): > 100 µM
CC50 (NCI/ADR-RES; [3]): > 100 µM
